Laboratory results published in the RNAGym collection of RNA variant scans (doi:10.1126/science.aae0568).
Variants at the floor of the assay were thinned out.

B1: tRNA (parent)
chain: GUUCCGUUGGCGUAAUGGUAACGCGUCUCCCUCCUAAGGAGAAGACUGCGGGUUCGAGUCCCGUACGGAACG

Variants of: B1
Experiment: yeast fitness relative to wild type (ratio to wild type); higher = fitter; tRNA-Arg(CCU), competitive growth, 37 C, YPD
Summary of the method: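 Gene amplicons from the start population and from each of six end populations were read by 100-nucleotide paired-end sequencing. Those end populations came from pooled Saccharomyces cerevisiae strains carrying tRNA-Arg(CCU) gene variants at the native locus, competed in YPD at 37°C for 24 hours. Fitness relative to wild type was worked out from changes in genotype frequencies. Genotypes needed ≥ 100 starting reads, and estimates < 0.5 were set to 0.5.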
G9A A36C G48A G67A gave a yeast fitness of no more than 0.5. With C11U A65U G68C the yeast fitness was 0.592. For A14G U35A, the yeast fitness was 0.561. Work on C29G G41C A57U yielded a yeast fitness of no more than 0.5. For C4U C24U A36C C62G C66A, the yeast fitness was no more than 0.5. For G17C G25C C61U, the yeast fitness was no more than 0.5. A14C A20U A69U gave a yeast fitness of 0.532. Work on C5U U7G A14C C29G yielded a yeast fitness of no more than 0.5. With U3C G25C A37U G44A the yeast fitness was 0.705. With C5A G44C U54C the yeast fitness was 0.556. A40C A57U C61U gave a yeast fitness of no more than 0.5. In the case of G17A G48C, the yeast fitness is reported as 0.827. With C5A A14G C24A the yeast fitness was 0.565. U32A C34U C55G C62U G68C gave a yeast fitness of no more than 0.5. G6A G10A A45G showed a yeast fitness of 0.647. With G6A A40G A42G the yeast fitness was 0.554. For U13A A15C A45G C55U C61G, the yeast fitness was no more than 0.5. With C5U G41A A70C the yeast fitness was 0.695. With C24G C34G G38C C62G A69C the yeast fitness was no more than 0.5. For C4A C5U U19A, the yeast fitness was 0.532. For C31G G44C A65G A69C, the yeast fitness was no more than 0.5. Variant U28C C60U has a yeast fitness of 0.73. Work on C24G G48A G52C A57C C60U yielded a yeast fitness of no more than 0.5. Work on C4A U26C A65C yielded a yeast fitness of no more than 0.5. G12A A14C gave a yeast fitness of 0.796. For U2A C5U G41A, the yeast fitness was no more than 0.5. In the case of U54A A69C, the yeast fitness is reported as 0.658. In the case of G9A U32C A43G G52A C61G, the yeast fitness is reported as 0.63. U2A G18A C30G U35C showed a yeast fitness of no more than 0.5. In the case of C11U C33G C61U, the yeast fitness is reported as no more than 0.5. With U2A U7C G25A A36C C60A C62G the yeast fitness was 0.524. With C31G C34U A42U the yeast fitness was 0.612. G10A G41A gave a yeast fitness of 0.661. U2G G6A A57G gave a yeast fitness of 0.527. With U13C A45C G50U the yeast fitness was no more than 0.5. C5G U19C U54C A69C gave a yeast fitness of no more than 0.5. U2C U13A G18A A42G showed a yeast fitness of no more than 0.5. Work on U7A U32G A37U C49U yielded a yeast fitness of 0.642. In the case of C33U G58U C61A, the yeast fitness is reported as no more than 0.5. With U8A A15G C27A G56A the yeast fitness was no more than 0.5. For A20C C34A A37G C46A G63C A69C, the yeast fitness was no more than 0.5. C27A U53A G58C A70C showed a yeast fitness of 0.57. U2C A37U G48A C61U gave a yeast fitness of no more than 0.5. G6C G67U showed a yeast fitness of 0.844. C30G A37G showed a yeast fitness of 0.513. C22G C27G U47C U59C C62U G68U gave a yeast fitness of no more than 0.5. C11A G56C gave a yeast fitness of no more than 0.5. U2C U19A C30U G38C showed a yeast fitness of 0.54. In the case of C5A U13C, the yeast fitness is reported as 0.926. U8A U28G showed a yeast fitness of 0.661. Work on A40U G51A yielded a yeast fitness of 0.777. For C33A C46A G67A, the yeast fitness was no more than 0.5. With C4A A15G C31U C33U the yeast fitness was no more than 0.5. For C11G C31U C61G, the yeast fitness was 0.64. C4U G23A U26A A45C gave a yeast fitness of no more than 0.5. Variant A15U C27A C62U A65C A69C has a yeast fitness of no more than 0.5. Variant A15U C30A C31U A45C C55G has a yeast fitness of no more than 0.5. For G17C C34U A57G A70U, the yeast fitness was 0.558. In the case of C4U C55A, the yeast fitness is reported as 0.701. Work on C11A C27U C61G yielded a yeast fitness of no more than 0.5. Variant U19G C49U A69C has a yeast fitness of no more than 0.5. With C5A C24G A70U the yeast fitness was no more than 0.5. G25A C61A gave a yeast fitness of 0.595. G12A C22G C31G gave a yeast fitness of 0.662. C11A A43U C46U U47G A70U gave a yeast fitness of no more than 0.5. Work on C4A C49G yielded a yeast fitness of 0.704. C22U C33U A43U G52A gave a yeast fitness of no more than 0.5. Variant U3A C4U C11A U53A A65U has a yeast fitness of no more than 0.5. C5U U32A gave a yeast fitness of 0.789. Work on C27U U59A C66U yielded a yeast fitness of no more than 0.5. Variant A14G A42U C62A has a yeast fitness of no more than 0.5. For G25A U47C U64C A70C, the yeast fitness was 1.06. U8A A14U gave a yeast fitness of 0.534. Work on A20G C24U A65C yielded a yeast fitness of 0.653. Work on G6C G17A U19G A69U yielded a yeast fitness of no more than 0.5. Work on C49G C55U yielded a yeast fitness of 0.692. Work on C4G C5U C49A A70C yielded a yeast fitness of 0.529. With C24A C46G U59C C62G the yeast fitness was 0.617. U47A G68A showed a yeast fitness of 0.621. Work on U7G A15G C33G A69U yielded a yeast fitness of no more than 0.5. Work on A21G G23A yielded a yeast fitness of 0.787. Work on U8G A21G C29U C30A U32C yielded a yeast fitness of no more than 0.5. C5G U26C A69C showed a yeast fitness of 0.617. Work on A20G G56U yielded a yeast fitness of 0.804. With C4U G10C C31G the yeast fitness was no more than 0.5. A36G U64A showed a yeast fitness of 0.796. For G6C G12A C27U G39C, the yeast fitness was 0.616. With G51C U59C the yeast fitness was 0.523. In the case of U13G C22G C30U A36G A40U U54G, the yeast fitness is reported as no more than 0.5. In the case of G9A A43C A69U A70C, the yeast fitness is reported as 0.782. For C5U A15G A70U, the yeast fitness was 0.696. In the case of C34U U35A C49G, the yeast fitness is reported as 0.57. With U13C A45G the yeast fitness was 0.916. Variant C5A C61U has a yeast fitness of 0.966. Variant G9A C34G A65U has a yeast fitness of no more than 0.5. U2C U35C U47C showed a yeast fitness of 0.788. C4U A20C A65C gave a yeast fitness of 0.719. C4A A21G G68A showed a yeast fitness of 0.7. G17C C27U A37G A65G showed a yeast fitness of no more than 0.5. U19A C31G A36U A65U showed a yeast fitness of no more than 0.5. For C5U U47G, the yeast fitness was 0.615. Variant C5U G23A U35A has a yeast fitness of no more than 0.5. For C11G U32A G68A, the yeast fitness was 0.746. With A14C A21G G25A C33U C61A A69U the yeast fitness was no more than 0.5. Work on G23C C24U yielded a yeast fitness of 0.61. C30U G41A gave a yeast fitness of 0.842. U2G C24A C33U A40G G51C A57U gave a yeast fitness of no more than 0.5. Variant G17A A21C U32C has a yeast fitness of no more than 0.5. For G39A U53A G68C, the yeast fitness was no more than 0.5. With C11A A21C C31A C62U the yeast fitness was no more than 0.5. G10A G25A gave a yeast fitness of 0.862. Variant U2C G51A A69U has a yeast fitness of no more than 0.5. Work on G12C C27U C62G yielded a yeast fitness of no more than 0.5. C4G C30G A40G A65C showed a yeast fitness of no more than 0.5. Variant U16G A21C C34A has a yeast fitness of no more than 0.5. Variant A37G G38A has a yeast fitness of 0.725. With C24U C49A the yeast fitness was 0.716. Work on U16A G52A A70C yielded a yeast fitness of no more than 0.5. Variant C11G U32C G48A C60G has a yeast fitness of no more than 0.5. With U26G G39C G58A C66U the yeast fitness was no more than 0.5. With G44C C49A the yeast fitness was 0.625. In the case of G44A C55A A69C, the yeast fitness is reported as no more than 0.5. With C33U C49U the yeast fitness was 0.849. Variant A21C C66G has a yeast fitness of 0.609. Work on U47A C55G yielded a yeast fitness of 0.684. Work on C24U C29G G38C A42C yielded a yeast fitness of no more than 0.5. In the case of U3C C22A, the yeast fitness is reported as 0.79. C24U C31A C34U showed a yeast fitness of no more than 0.5. C22U A36C A65U G67C showed a yeast fitness of no more than 0.5. Variant U2C C24G U53G A57G has a yeast fitness of no more than 0.5. Work on C5A G17C A57G C66U yielded a yeast fitness of no more than 0.5. In the case of G9C A14G U26A U32G, the yeast fitness is reported as no more than 0.5. Variant C5G A15U C46U has a yeast fitness of 0.594. G10A U26A C49U C66U gave a yeast fitness of no more than 0.5. Variant G12C G44A has a yeast fitness of 0.879. C11G A15G showed a yeast fitness of 0.596. In the case of G17A U19A G23A C34U, the yeast fitness is reported as no more than 0.5. Variant A14G C24G A65C has a yeast fitness of no more than 0.5. In the case of G6A A15U G23A C33A U54A, the yeast fitness is reported as no more than 0.5. For C4U G6A A36C C46U, the yeast fitness was no more than 0.5. G63C A65G gave a yeast fitness of 0.594. For C4U U26C A36C U64A A70C, the yeast fitness was no more than 0.5. In the case of C22G G52A C55U, the yeast fitness is reported as no more than 0.5. With U3A C61G the yeast fitness was 0.767. For U13C A14C C34U G38C G51A A57C C66U, the yeast fitness was no more than 0.5. For U8A G18C C24A U26A U32C, the yeast fitness was no more than 0.5. C55U C60A A65U gave a yeast fitness of no more than 0.5. A20C G67C A70U gave a yeast fitness of 0.761. For U2A C46G, the yeast fitness was 0.829. With G17A C24U C46U C60A the yeast fitness was no more than 0.5. In the case of C5G G41A, the yeast fitness is reported as 0.698. In the case of U2A C33U, the yeast fitness is reported as 0.636. In the case of C24U C33G U53C C55U A70G, the yeast fitness is reported as no more than 0.5. For C34G C62U, the yeast fitness was 0.639. Work on G10C C11G C55G C62U yielded a yeast fitness of 0.62. In the case of G48A G51C, the yeast fitness is reported as 0.655. C5G U13C A37U G51C A57C showed a yeast fitness of no more than 0.5. Variant U8A A40G C49G U54A C55A has a yeast fitness of no more than 0.5. C5A C34U A36C A40C C55A C66U showed a yeast fitness of no more than 0.5. In the case of U2A A14C G50A G63C, the yeast fitness is reported as no more than 0.5. Work on A21G U54A yielded a yeast fitness of 0.575. With G9C A15G C33U A36C G39C C46G G51C the yeast fitness was no more than 0.5. For C5G C29G C33A, the yeast fitness was no more than 0.5. With G9A U19C G23C C49U the yeast fitness was no more than 0.5. Variant U16C A40U A65C has a yeast fitness of 0.626. In the case of C4G A20G A43G, the yeast fitness is reported as 0.502. Work on A36G C49G yielded a yeast fitness of 0.776.
